Measurements taken from ChEMBL document CHEMBL1136610, “Dehydrophenylalanine derivatives as VLA-4 integrin antagonists” (Bioorg Med Chem Lett, 2003).

Columns and labels:
[1] = species on record: Rattus norvegicus; experiment: Clearance rate constant using isolated perfused rat liver (IPRL) assay; assay type: ADME
[2] = molecular target: T1, Integrin alpha-4/beta-1 (Homo sapiens, UniProt P05556+P13612); experiment: Inhibition of VLA-4 to VCAM-1 binding; assay type: protein-complex assay
Outline: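 Test compounds titrated into a solution of 2-domain VCAM-Fc-Ig, then added to assay wells. Buffer: TBS with 1% BSA, 1 mM MnCl2 and 0.1% Tween. Incubated 2 h at room temperature, then washed. Bound VCAM detected with peroxidase-coupled anti-human Fc. Reported as IC50.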

[3] = molecular target: T1, Integrin alpha-4/beta-1; experiment: Inhibition of VLA-4 to VCAM-1 binding in Jurkat cell adhesion assay; assay type: cell-based
Outline: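 Jurkat cells expressing VLA-4 incubated 30 min at 37 °C with test compounds on human 2-domain VCAM-1-Fc, which was immobilised on the plate via anti-human Fc. Plates washed and adherent cells stained with Rose Bengal. Reported as IC50.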

T1 sequence (P05556 whole entry): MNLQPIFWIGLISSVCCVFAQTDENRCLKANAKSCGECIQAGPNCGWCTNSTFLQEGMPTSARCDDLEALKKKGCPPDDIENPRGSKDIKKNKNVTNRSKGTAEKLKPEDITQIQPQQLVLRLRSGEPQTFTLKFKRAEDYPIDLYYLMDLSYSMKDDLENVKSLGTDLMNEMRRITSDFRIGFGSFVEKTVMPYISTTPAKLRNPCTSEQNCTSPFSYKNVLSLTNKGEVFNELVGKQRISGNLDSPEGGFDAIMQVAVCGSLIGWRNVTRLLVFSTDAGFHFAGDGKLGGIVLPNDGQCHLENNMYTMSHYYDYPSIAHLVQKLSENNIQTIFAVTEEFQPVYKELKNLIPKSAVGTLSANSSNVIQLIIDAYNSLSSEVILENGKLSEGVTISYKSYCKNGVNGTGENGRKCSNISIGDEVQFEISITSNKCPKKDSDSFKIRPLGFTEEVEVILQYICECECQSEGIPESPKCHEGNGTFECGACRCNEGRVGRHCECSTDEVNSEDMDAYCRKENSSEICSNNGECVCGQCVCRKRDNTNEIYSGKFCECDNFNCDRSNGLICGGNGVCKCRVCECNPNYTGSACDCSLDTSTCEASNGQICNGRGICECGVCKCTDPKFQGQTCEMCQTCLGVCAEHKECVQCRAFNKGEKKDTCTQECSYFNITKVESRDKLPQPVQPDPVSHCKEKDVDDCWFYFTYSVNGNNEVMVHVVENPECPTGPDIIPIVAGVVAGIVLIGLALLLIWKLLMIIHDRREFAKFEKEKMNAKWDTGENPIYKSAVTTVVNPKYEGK
T1 sequence (P13612 whole entry): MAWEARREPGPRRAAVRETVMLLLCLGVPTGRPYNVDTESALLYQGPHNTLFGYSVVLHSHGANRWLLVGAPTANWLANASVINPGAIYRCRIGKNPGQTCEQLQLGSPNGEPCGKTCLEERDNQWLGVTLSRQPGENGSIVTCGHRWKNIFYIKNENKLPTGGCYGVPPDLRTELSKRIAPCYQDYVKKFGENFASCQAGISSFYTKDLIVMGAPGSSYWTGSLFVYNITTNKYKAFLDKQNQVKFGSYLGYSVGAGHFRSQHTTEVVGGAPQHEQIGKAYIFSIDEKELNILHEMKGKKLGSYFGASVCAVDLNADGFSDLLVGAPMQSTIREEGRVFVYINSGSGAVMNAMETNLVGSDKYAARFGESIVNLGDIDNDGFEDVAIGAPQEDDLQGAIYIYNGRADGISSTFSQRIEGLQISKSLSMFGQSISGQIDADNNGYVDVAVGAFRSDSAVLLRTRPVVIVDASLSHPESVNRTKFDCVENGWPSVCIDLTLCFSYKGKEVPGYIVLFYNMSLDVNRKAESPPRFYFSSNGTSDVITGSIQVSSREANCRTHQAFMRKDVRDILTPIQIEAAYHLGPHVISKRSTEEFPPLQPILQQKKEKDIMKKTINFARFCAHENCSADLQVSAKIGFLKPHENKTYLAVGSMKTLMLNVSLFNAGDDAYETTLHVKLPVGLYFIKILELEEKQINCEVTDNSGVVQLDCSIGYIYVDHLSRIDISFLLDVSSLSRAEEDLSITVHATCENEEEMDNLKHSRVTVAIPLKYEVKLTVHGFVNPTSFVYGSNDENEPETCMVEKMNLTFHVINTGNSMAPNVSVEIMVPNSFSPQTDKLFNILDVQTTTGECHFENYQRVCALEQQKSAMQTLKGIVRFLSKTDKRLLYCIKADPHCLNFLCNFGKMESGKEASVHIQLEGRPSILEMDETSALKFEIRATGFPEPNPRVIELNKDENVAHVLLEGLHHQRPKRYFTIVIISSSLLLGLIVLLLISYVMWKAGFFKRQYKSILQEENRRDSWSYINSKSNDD

Compound | k [1] | IC50 [2] | IC50 [3]
O=C(O)C1=Cc2ccc(NC(=O)c3c(Cl)cncc3Cl)cc2NC(c2cccnc2Cl)=N1 | 5.3 h⁻¹ | 55 nM | 410 nM
O=C(O)/C(=C\c1ccc(NC(=O)c2c(Cl)cncc2Cl)cc1)NC(=O)c1cccnc1Cl | 1.5 h⁻¹ | 66 nM | 8500 nM
O=C(O)/C(=C/c1ccc(NC(=O)c2c(Cl)cncc2Cl)cc1)NC(=O)c1cccnc1Cl | 3.9 h⁻¹ | 1.4 nM | 70 nM
O=C(O)/C(=C/c1ccc(OCc2c(Cl)cncc2Cl)cc1)NC(=O)c1cccnc1Cl |  | 140 nM | 14000 nM
O=C(O)/C(=C/c1ccc(OCc2c(Cl)cccc2Cl)cc1)NC(=O)c1cccnc1Cl | 3.7 h⁻¹ | 220 nM | 7100 nM
CC(=O)N1CSC[C@H]1C(=O)N/C(=C/c1ccc(OCc2ccccc2)cc1)C(=O)O | 0.6 h⁻¹ | 1500 nM | 20000 nM

Continued, values first:

k [1] | IC50 [2] | IC50 [3] | Compound
3.9 h⁻¹ | 5 nM | 140 nM | CC(=O)N1CSC[C@@H]1C(=O)N/C(=C\c1ccc(NC(=O)c2c(Cl)cccc2Cl)cc1)C(=O)O
4.1 h⁻¹ | 2800 nM | 5000 nM | CC(=O)N1CSC[C@@H]1C(=O)N/C(=C\c1ccc(OCc2c(Cl)cccc2Cl)cc1)C(=O)O
 | 2700 nM | 80000 nM | CC(C)(C)C(=O)N/C(=C/c1ccc(NC(=O)c2c(Cl)cccc2Cl)cc1)C(=O)O
0.7 h⁻¹ | 400 nM | 29000 nM | CC(=O)N1CSC[C@@H]1C(=O)N/C(=C/c1ccc(NC(=O)c2c(Cl)cccc2Cl)cc1)C(=O)O
1.2 h⁻¹ | 60 nM | 200 nM | CC(=O)N1CSC[C@@H]1C(=O)N/C(=C/c1ccc(NC(=O)c2c(Cl)cncc2Cl)cc1)C(=O)O
4.4 h⁻¹ | 2 nM | 25 nM | CC(=O)N1CSC[C@@H]1C(=O)N/C(=C\c1ccc(NC(=O)c2c(Cl)cncc2Cl)cc1)C(=O)O
0.4 h⁻¹ | 7400 nM | 83000 nM | CC(=O)N1CSCC1C(=O)N/C(=C/c1ccc(OCc2c(Cl)cccc2Cl)cc1)C(=O)O (stereo not drawn)
4.8 h⁻¹ | 50 nM | 3700 nM | CC(C)(C)C(=O)N/C(=C\c1ccc(NC(=O)c2c(Cl)cccc2Cl)cc1)C(=O)O
3.8 h⁻¹ | 2200 nM | 71000 nM | CC(=O)N1CSC[C@H]1C(=O)N/C(=C\c1ccc(OCc2ccccc2)cc1)C(=O)O
